{"data": "Experimental data gathered from unrelated publications", "target": "Serine/threonine-protein kinase Nek1 (NEK1, Homo sapiens, UniProt Q96PY6)", "Sequence (Q96PY6 1-1258, as in one of the studies)": "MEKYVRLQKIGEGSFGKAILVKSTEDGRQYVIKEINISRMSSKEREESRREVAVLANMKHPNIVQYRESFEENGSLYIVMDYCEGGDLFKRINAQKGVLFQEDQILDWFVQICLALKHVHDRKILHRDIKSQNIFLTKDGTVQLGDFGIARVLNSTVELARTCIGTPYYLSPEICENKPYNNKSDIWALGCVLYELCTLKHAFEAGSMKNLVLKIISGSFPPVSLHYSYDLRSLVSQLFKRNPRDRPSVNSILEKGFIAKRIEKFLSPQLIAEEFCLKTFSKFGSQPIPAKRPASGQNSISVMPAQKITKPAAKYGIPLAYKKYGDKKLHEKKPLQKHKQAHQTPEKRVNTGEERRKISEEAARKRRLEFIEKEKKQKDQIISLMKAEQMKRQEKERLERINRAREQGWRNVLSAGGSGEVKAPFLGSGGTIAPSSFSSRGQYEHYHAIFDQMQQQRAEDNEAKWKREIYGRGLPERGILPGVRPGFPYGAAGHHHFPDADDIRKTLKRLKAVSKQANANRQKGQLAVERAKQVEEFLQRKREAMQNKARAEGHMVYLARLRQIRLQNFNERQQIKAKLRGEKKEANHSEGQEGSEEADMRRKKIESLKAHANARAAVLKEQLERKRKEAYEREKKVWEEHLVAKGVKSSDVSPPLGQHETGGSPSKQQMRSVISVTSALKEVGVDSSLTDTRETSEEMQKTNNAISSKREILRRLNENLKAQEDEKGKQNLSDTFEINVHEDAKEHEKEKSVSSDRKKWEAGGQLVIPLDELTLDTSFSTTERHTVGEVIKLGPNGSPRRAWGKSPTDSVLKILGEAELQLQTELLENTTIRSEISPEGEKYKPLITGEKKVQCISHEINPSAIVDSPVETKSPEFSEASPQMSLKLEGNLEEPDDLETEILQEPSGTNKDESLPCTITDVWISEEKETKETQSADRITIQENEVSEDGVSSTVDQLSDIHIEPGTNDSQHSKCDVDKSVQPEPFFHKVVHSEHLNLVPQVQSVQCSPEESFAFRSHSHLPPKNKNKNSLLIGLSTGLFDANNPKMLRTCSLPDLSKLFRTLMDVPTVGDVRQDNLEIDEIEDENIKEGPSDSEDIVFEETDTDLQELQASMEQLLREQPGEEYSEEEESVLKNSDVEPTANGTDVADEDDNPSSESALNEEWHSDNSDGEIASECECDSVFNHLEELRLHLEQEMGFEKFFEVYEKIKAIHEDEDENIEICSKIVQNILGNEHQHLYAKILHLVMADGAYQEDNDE", "note": "Each line is one published result; the experiments were not run side by side."}
{"Structure (SMILES)": "C[C@@H]1CN(c2cc(-c3n[nH]c4ccc(OC5(C)CC5)cc34)ncn2)C[C@H](C)O1", "effect on": "cell-free assay", "method": "competition with immobilised ligand", "tested at": "0.1 µM", "measurement": "remaining binding", "result": "100%"}
{"Structure (SMILES)": "Cn1cnc(Br)c1C1=CN(c2ncnc3[nH]cnc23)CCS1", "effect on": "enzyme activity", "mode": "inhibitor", "method": "radiometric", "tested at": "50 nM", "measurement": "inhibition", "result": "33.1%"}
{"Structure (SMILES)": "C[S+]([O-])c1ccc(-c2nc(-c3ccncc3)c(-c3ccc(F)cc3)[nH]2)cc1 (stereo not shown)", "effect on": "cell-free assay", "tested at": "0.5 µM", "measurement": "remaining signal", "result": "94.7%"}
{"Structure (SMILES)": "COc1cc2ncnc(Nc3ccc(Oc4ccccc4)c(C)c3C)c2cc1OC", "effect on": "enzyme activity", "mode": "inhibitor", "tested at": "1 µM", "measurement": "inhibition", "result": "-2%"}
{"Structure (SMILES)": "C[C@H](c1ccc(F)cc1)N(Cc1cccc(C(=O)O)c1)C(=O)c1cnc2ccccc2c1", "effect on": "cell-free assay", "method": "competition with immobilised ligand", "tested at": "1 µM", "measurement": "remaining binding", "result": "100%"}
{"Structure (SMILES)": "CCN1CCN(Cc2ccc(NC(=O)c3ccc(C)c(/C=C/c4cnc5[nH]ccc5c4OC)c3)cc2C(F)(F)F)CC1", "effect on": "target engagement in cells", "mode": "inhibitor", "method": "chemoproteomics", "cell line": "A-375", "tested at": "0.5 µM", "measurement": "inhibition", "result": "-15.8%"}
{"Structure (SMILES)": "CS(=O)(=O)c1cc(C2(NC(=O)c3cncc4c3cnn4-c3ccc(F)cc3)CC2)ccn1", "effect on": "cell-free assay", "method": "competition with immobilised ligand", "tested at": "1 µM", "measurement": "remaining binding", "result": "45%"}
{"Structure (SMILES)": "CC(C)(O)[C@H]1CC[C@H](Nc2ccc3ncc(-c4cccc(C(F)(F)F)c4)n3n2)CC1", "effect on": "enzyme activity", "mode": "inhibitor", "tested at": "1 µM", "measurement": "remaining activity", "result": "48.3%"}
{"Structure (SMILES)": "CC/C(=N\\NC(=O)NCc1cccc(O)c1)c1ccc(O)c(C)c1O", "effect on": "enzyme activity", "mode": "inhibitor", "tested at": "0.1 µM", "measurement": "inhibition", "result": "-6%"}
{"Structure (SMILES)": "Nc1c(C(=O)NCc2ccc(C(=O)NCCCC3CCCCC3)cc2)cnn1-c1ccccc1", "effect on": "cell-free assay", "method": "competition with immobilised ligand", "tested at": "0.1 µM", "measurement": "remaining binding", "result": "84%"}
{"Structure (SMILES)": "CCN1CCN(Cc2ccc(NC(=O)c3ccc(C)c(Oc4ccnc5[nH]ccc45)c3)cc2C(F)(F)F)CC1", "effect on": "target engagement in cells", "mode": "inhibitor", "method": "chemoproteomics", "cell line": "A-375", "tested at": "0.5 µM", "measurement": "inhibition", "result": "-10.4%"}
{"Structure (SMILES)": "CNC(=O)c1ccc(Nc2ncc(C(F)(F)F)c(NCc3nccnc3N(C)S(C)(=O)=O)n2)cc1", "effect on": "cell-free assay", "method": "competition with immobilised ligand", "tested at": "0.1 µM", "measurement": "remaining binding", "result": "75%"}
{"Structure (SMILES)": "Nc1ncnc2occ(-c3ccc(NC(=O)Nc4cc(C(F)(F)F)ccc4F)cc3)c12", "effect on": "cell-free assay", "mode": "inhibitor", "tested at": "20 µM", "measurement": "remaining signal", "result": "22%"}
{"Structure (SMILES)": "C[C@@H](c1cccc(C#N)c1)n1cc(Cl)cc(C(N)=O)c1=N", "effect on": "cell-free assay", "method": "competition with immobilised ligand", "tested at": "1 µM", "measurement": "remaining binding", "result": "100%"}
{"Structure (SMILES)": "CC(C)(C)c1nc2c(s1)c1nc(N)ncc1c1ccc(NS(=O)(=O)c3c(F)cccc3F)c(F)c12", "effect on": "enzyme activity", "mode": "inhibitor", "method": "radiometric", "tested at": "1 µM", "measurement": "remaining activity", "result": "92%"}
{"Structure (SMILES)": "CCCCNc1ncc2c(-c3ccc(F)cc3)nn(C[C@H]3CC[C@H](N)CC3)c2n1", "effect on": "target engagement in cells", "mode": "inhibitor", "method": "chemoproteomics", "tested at": "20 mM", "measurement": "inhibition", "result": "-3.7%"}
{"Structure (SMILES)": "Cc1ccc(Nc2nccc(N(C)c3ccc4c(C)n(C)nc4c3)n2)cc1S(N)(=O)=O", "effect on": "enzyme activity", "mode": "inhibitor", "tested at": "0.5 µM", "measurement": "remaining activity", "result": "105%"}
{"Structure (SMILES)": "O=C(Nc1cnn(-c2csc(C(=O)NC3COC3)c2)c1)Nc1ccccc1Cl", "effect on": "enzyme activity", "mode": "inhibitor", "tested at": "5 µM", "measurement": "remaining activity", "result": "112%"}
{"Structure (SMILES)": "O=C1NC(=O)c2cc(Nc3ccc(F)cc3)c(Nc3ccc(F)cc3)cc21", "effect on": "cell-free assay", "tested at": "0.5 µM", "measurement": "remaining signal", "result": "88%"}
{"Structure (SMILES)": "Cc1ccc(C(=O)Nc2ccc(CN3CCN(C)CC3)c(C(F)(F)F)c2)cc1C#Cc1cnc2cccnn12", "effect on": "enzyme activity", "mode": "inhibitor", "tested at": "23.5 nM", "measurement": "remaining activity", "result": "98%"}
{"Structure (SMILES)": "COc1ccc(COc2ccc(Cc3cnc(N)nc3N)cc2OC)cc1", "effect on": "cell-free assay", "tested at": "0.5 µM", "measurement": "remaining signal", "result": "95.6%"}
{"Structure (SMILES)": "CC(=O)N1CCC(c2ccc(C(=O)NC3=NCCN3)cc2C(F)(F)F)CC1", "effect on": "cell-free assay", "method": "competition with immobilised ligand", "tested at": "1 µM", "measurement": "remaining binding", "result": "100%"}
